Results collected from several papers.
Protocols differ between the studies behind these lines.
Target: Insulin-like growth factor 1 receptor (IGF1R, Homo sapiens, UniProt P08069)

Compound	assay	setting	endpoint	value
C#Cc1cnc(Nc2ccnc(CO)c2)nc1Nc1ccccc1S(C)(=O)=NC#N (stereo not drawn)	cell-free assay	1 µM	remaining signal	36%
CN1CCN(C(=O)c2ccc(NC(=O)Nc3ccc(N(C)c4ccnc(Nc5ccc(CS(C)(=O)=O)cc5)n4)cc3)cc2)CC1	binding	1 µM	remaining binding	100%
N#Cc1ccc(NC(=O)Nc2ccccc2)cc1	cell-free assay, competition with immobilised ligand	25 µM	remaining binding	100%
C=CC(=O)N1CCC([C@@H]2CCNc3c(C(N)=O)c(-c4ccc(Oc5ccccc5)cc4)nn32)CC1	cell-free assay	1 µM	inhibition	14%
COc1ccc2oc(-c3ccc4nc(N)oc4c3)c/c(=N\c3ccccc3NC(=O)CCN)c2c1	binding	1 µM	remaining binding	93%
CCCCC(=O)Nc1ccc(-c2ccc3ncn(CCC)c(=O)c3c2)cn1	binding, competition with immobilised ligand	0.5 µM	remaining binding	98%
C[C@H]1CC[C@H](n2c3cnccc3c3cnc(Nc4ccc5c(n4)CCN(C(=O)CO)C5)nc32)CC1	binding	1 µM	remaining binding	100%
C1=C/COCc2cc(ccc2OCCN2CCCC2)Nc2nccc(n2)-c2cccc(c2)COC/1	binding	0.1 µM	remaining binding	83%
CC#CC(=O)N1CCC[C@H]1c1nc(-c2ccc(C(=O)Nc3ccccn3)cc2)c2c(N)nccn12	enzyme activity, inhibitor	1 µM	inhibition	3%
